Experimental data published in ChEMBL document CHEMBL4680172, “Synthesis and biological evaluation of coumarin derivatives as α-glucosidase inhibitors” (Eur J Med Chem, 2020).
Activity calls are given as the source filed them. The rule behind the calls is not given here.

Tests used:
[1] = Inhibition of Saccharomyces cerevisiae alpha-glucosidase using PNPG as substrate preincubated for 10 mins followed by substrate addition measured after 30 mins
Summary of the method: (§1)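 Enzyme 0.1 U/mL final in 0.1 M potassium phosphate, pH 6.8, with compound added from DMSO; 10 min at 37 ℃, then PNPG at 1 mmol/L final, another 30 min at 37 ℃. Absorbance read at 405 nm against a no-compound control. Line 1 screened at a single 100 µM; IC50 from the %inhibition–concentration plot. Duplicates, means taken.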

Saccharomyces cerevisiae [2] = test: Inhibition of Saccharomyces cerevisiae alpha-glucosidase at 100 uM using PNPG as substrate preincubated for 10 mins followed by substrate addition measured after 30 mins relative to control; conditions: time 40.0 min; summary of the method: as §1
Saccharomyces cerevisiae [3] = test: Mixed type inhibition of Saccharomyces cerevisiae alpha-glucosidase assessed as equilibrium constant for free enzyme using varying level of PNPG as substrate by Lineweaver-Burk double reciprocal plot analysis
Summary of the method: (§2)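 Run as the PNPG/phosphate pH 6.8, 37 ℃, 405 nm assay, but with compound concentration varied together with either PNPG or enzyme level. Lineweaver-Burk plots were made. KI (free enzyme) and KIS (enzyme–substrate complex) were taken from apparent Km/Vmax and 1/Vmax plotted against inhibitor concentration.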

Saccharomyces cerevisiae [4] = test: Mixed type inhibition of Saccharomyces cerevisiae alpha-glucosidase assessed as equilibrium constant for enzyme substrate complex using varying level of PNPG as substrate by Lineweaver-Burk double reciprocal plot analysis; summary of the method: as §2
Saccharomyces cerevisiae [5] = test: Reversible inhibition of Saccharomyces cerevisiae alpha-glucosidase
Summary of the method: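 Rate (ΔOD/min) was plotted against α-glucosidase concentration at several fixed inhibitor levels, 0–35 µM. Conditions otherwise as in the PNPG 405 nm assay at pH 6.8 and 37 ℃.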

With `O=C(/C=C/c1ccc(Br)cc1)Oc1cc(=O)oc2ccccc12` the IC50 [1] was 69.3 µM and the inhibition (Saccharomyces cerevisiae [2]) was 61%.

Compound `O=C(/C=C/c1ccccc1)Oc1cc(=O)oc2ccccc12` has an IC50 [1] of 19.6 µM, an inhibition (Saccharomyces cerevisiae [2]) of 83.5% and a Ke (Saccharomyces cerevisiae [3]) of 27.4 µM. The Ke (Saccharomyces cerevisiae [4]) was 13 µM and the inhibition (Saccharomyces cerevisiae [5]) was “Active”.

In the case of `O=C(/C=C/c1ccc(F)cc1)Oc1ccc2ccc(=O)oc2c1`, the IC50 [1] is reported as > 100 µM and the inhibition (Saccharomyces cerevisiae [2]) is reported as 26.2%.

With `O=C(/C=C/c1ccc(C(F)(F)F)cc1)Oc1ccc2ccc(=O)oc2c1` the IC50 [1] was > 100 µM and the inhibition (Saccharomyces cerevisiae [2]) was 38.2%.

For `COc1cc(/C=C/C(=O)Oc2ccc3ccc(=O)oc3c2)ccc1O`, the IC50 [1] was > 100 µM and the inhibition (Saccharomyces cerevisiae [2]) was 20.3%.

With `O=C(/C=C/c1ccc(Cl)cc1)Oc1cc(=O)oc2ccccc12` the IC50 [1] was > 100 µM and the inhibition (Saccharomyces cerevisiae [2]) was 33.1%.

For `O=C(/C=C/c1ccc(O)cc1)Oc1cc(=O)oc2ccccc12`, the IC50 [1] was > 100 µM and the inhibition (Saccharomyces cerevisiae [2]) was 33.2%.

Compound `O=C(/C=C/c1ccc(F)cc1)Oc1cc(=O)oc2ccccc12` has an IC50 [1] of 41.7 µM and an inhibition (Saccharomyces cerevisiae [2]) of 68.5%.

For `O=C(/C=C/c1ccc(Cl)cc1)Oc1ccc2ccc(=O)oc2c1`, the IC50 [1] was > 100 µM and the inhibition (Saccharomyces cerevisiae [2]) was 29.9%.

With `Cc1ccc(/C=C/C(=O)Oc2ccc3ccc(=O)oc3c2)cc1` the IC50 [1] was 94.5 µM and the inhibition (Saccharomyces cerevisiae [2]) was 54.7%.

With `C[C@H]1[C@H](C)CC[C@]2(C(=O)O)CC[C@]3(C)C(=CC[C@@H]4[C@@]5(C)CC[C@H](O)C(C)(C)[C@@H]5CC[C@]43C)[C@H]12` [URSOLIC ACID] the IC50 [1] was 11.4 µM.

`COc1ccc(/C=C/C(=O)Oc2cc(=O)oc3ccccc23)cc1` showed an IC50 [1] of 36.9 µM and an inhibition (Saccharomyces cerevisiae [2]) of 73.2%.

With `O=C(/C=C/c1ccccc1)Oc1ccc2ccc(=O)oc2c1` [7-CINNAMOYLOXYCOUMARIN] the IC50 [1] was > 100 µM and the inhibition (Saccharomyces cerevisiae [2]) was 45.6%.

With `COc1cc(/C=C/C(=O)Oc2cc(=O)oc3ccccc23)ccc1O` the IC50 [1] was > 100 µM and the inhibition (Saccharomyces cerevisiae [2]) was 19.5%.

With `O=C(/C=C/c1ccc(Br)cc1)Oc1ccc2ccc(=O)oc2c1` the IC50 [1] was > 100 µM and the inhibition (Saccharomyces cerevisiae [2]) was 30.1%.

Compound `O=c1ccc2ccc(O)cc2o1` [UMBELLIFERONE] has an IC50 [1] of 9000 µM.

In the case of `O=C(O)/C=C/c1ccccc1` [CINNAMIC ACID], the IC50 [1] is reported as 15000 µM.

For `COc1ccc(/C=C/C(=O)Oc2ccc3ccc(=O)oc3c2)cc1`, the IC50 [1] was > 100 µM and the inhibition (Saccharomyces cerevisiae [2]) was 20.2%.

With `Cc1ccc(/C=C/C(=O)Oc2cc(=O)oc3ccccc23)cc1` the IC50 [1] was 13 µM, the inhibition (Saccharomyces cerevisiae [2]) was 89.9% and the Ke (Saccharomyces cerevisiae [3]) was 27 µM. For the same compound, the Ke (Saccharomyces cerevisiae [4]) was 13.7 µM and the inhibition (Saccharomyces cerevisiae [5]) was “Active”.

For `O=C(/C=C/c1ccc(O)cc1)Oc1ccc2ccc(=O)oc2c1`, the IC50 [1] was > 100 µM and the inhibition (Saccharomyces cerevisiae [2]) was 13.1%.

With `O=C(/C=C/c1ccc(C(F)(F)F)cc1)Oc1cc(=O)oc2ccccc12` the IC50 [1] was > 100 µM and the inhibition (Saccharomyces cerevisiae [2]) was 41.9%.
